HIF act – HIF pathway transcriptional activators, primary screen, cell-based, U2OS HRE-luciferase, luminescence; 0.32% of 300,000 active; AID 1910, 2009; activation, % at 7.5 µM (by protocol); U2OS HRE-luciferase reporter; normalized: DMSO 0%, desferrioxamine 100%;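 active means mean activation of at least 10% of the iron chelator positive control signal, with at least half of replicates also reaching 10%; inconclusive means mean and replicate majority disagree about reaching 10%; inactive means mean and most replicates under 10%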
Beta apoptosis – inhibitors of cytokine-induced beta cell apoptosis, primary screen, luminescence | INS-1E cytokine-induced death, ATP luminescence, 48 h; percent of positive-control rescue, neutral wells zero | protection from apoptosis, % (test concentration not listed) | 0.8% of 300,000 active;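 active means Every replicate reaches about 75%, or at least half do and their mean reaches it too, limit read from the data; inconclusive means At least half of replicates reach the limit but their mean does not; inactive means Under half of replicates reach the limit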;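 further: 0% = cytokine-treated negative control wells and 100% = positive control rescue; higher means more ATP so stronger rescue from cytokine killing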
PfHsp90 set2 – growth inhibition of PfHsp90-expressing yeast, primary screen, antimalarial PfHsp90 inhibitor project, S. cerevisiae, BacTiter-Glo luminescence, single point, set 2 | inhibition, % at 9.4 µM | 0.32% of 310,000 active | AID 504621, 2011 | BacTiter-Glo ATP, 48 h; yeast lacking PDR1 and PDR3 efflux regulators;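 active means every replicate shows inhibition above about 80%, whatever the replicate mean, limit read from the data; inconclusive means mean inhibition reaches the set limit but some replicate falls short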;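 further: 0% = DMSO neutral controls and 100% = 20 µM radicicol positive controls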
SKKanGAS inh – S. pyogenes SKKanGAS growth inhibitors in kanamycin, primary screen, streptokinase expression inhibitor project, SKKanGAS strain, BacTiter-Glo luminescence; 6 h; inhibition, % at 7.5 µM; 1.3% of 300,000 active;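 active means mean replicate score, as percent of positive control median, at least 50; inconclusive means mean below 50 but one replicate at or above 50; inactive means mean and every replicate below 50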;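 further: strain carries kanamycin resistance gene driven by streptokinase promoter and grows in 40 µg/ml kanamycin; loss of luminescence reflects streptokinase promoter inhibition or plain growth inhibition; 0% = median of DMSO wells and 100% = positive control at its reference dose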
CSC inhib – cancer stem cell viability inhibitors, primary screen, luminescence | inhibition, % at 7.5 µM | 1.1% of 300,000 active | cancer stem cell-like cells viability | AID 2717, 2010; in the data active means inhibition above about 75%; inconclusive means no clear call, values can overlap the other calls; tested in HMLE shEcad cells
T cruzi repl – inhibitors of intracellular T. cruzi growth, primary screen, luminescence, NIH3T3 host cells. T. cruzi beta-gal in NIH3T3, 90 h. inhibition, % (test concentration not listed). 1.4% of 300,000 active. AID 1885, 2009;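 active means mean inhibition across valid replicates above about 55%, limit read from the data; inconclusive means mean below that limit but half or more replicates reach it; inactive means mean below it, under half of replicates reach it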;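 further: signal also drops with host cell toxicity which is not excluded here; 0% = plate median of DMSO wells and 100% = zero luminescence signal; higher percent means less beta-gal luminescence so fewer parasites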
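assay system = mouse NIH/3T3 fibroblasts infected with β-gal-expressing T. cruzi Tulahuen C4 | input = 5,000 NIH/3T3 host cells per well | buffer or medium = DMEM plus 2% FBS | timing = 3 h host attachment, then at least 90 h co-culture | measured by = GalScreen luminescence, 60 min | evaluation = luminescence reflecting intracellular parasite burden, expressed as percent inhibition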
An asterisk follows results filed as active; ? = inconclusive; / = not tested or not shown. Shown are actives, neighbours in structure and some others; about 3.6% of the full set was active somewhere.

SMILES	HIF act	Beta apoptosis	PfHsp90 set2	SKKanGAS inh	CSC inhib	T cruzi repl
Oc1ccc(-c2n[nH]c(C(F)(F)F)c2-c2ccccc2)c(O)c1	0.1	105.1*	2.5	-3.5	-15.0	-48.4
CN(CC(=O)Nc1ccccc1Oc1ccccc1)Cc1ccccc1F	129.3*	-6.9	17.8	3.4	91.4*	14.0
Cc1ccc(S(=O)(=O)/N=C2\C=C(NS(=O)(=O)c3ccccc3)C(=O)c3ccccc32)cc1	/	/	-3.1	/	/	/
COc1cc2c(cc1OC)C(c1ccccc1)N(S(C)(=O)=O)CC2 (stereo not drawn)	28.5*	-2.3	25.8	-0.1	-4.7	7.6
O=C1CC(c2ccccc2)CC(O)=C1C=NCc1ccccc1Cl (stereo not drawn)	0.4	13.0	11.8	-11.0	84.4*	-2.4
COC(=O)c1c(C)oc2ccc(N(C(=O)c3ccncc3)S(=O)(=O)c3ccccc3)cc12	-0.3	/	-7.5	0.9	1.6	-26.0
COCCN(C(=O)COC(=O)C1CCC(C(C)(C)C)CC1)c1c(N)n(Cc2ccccc2)c(=O)[nH]c1=O (stereo not drawn)	0.5	106.3*	-2.5	0.2	-4.0	7.8
Cc1ccc(S(=O)(=O)/N=C(/Nc2c(C)cccc2C)c2ccccc2)cc1	/	4.6	0.1	/	-8.7	/
COc1ccc(-c2cnc(N)nc2-c2ccc(OCc3ccccc3)cc2O)cc1	-0.6	-1.9	-12.1	17.7	29.9	57.9*
CN1CCc2c(sc(NC(=O)Cc3ccccc3)c2C(N)=O)C1	0.0	-10.9	13.3	-3.4	2.4	-26.4
NC(=O)c1c(-c2ccc(Cl)cc2Cl)csc1NC(=O)Cc1ccccc1	-0.4	96.2*	-57.3	10.0	4.6	5.3
COc1cccc(OC)c1NC(=O)Cn1nc(C)c2ccccc2c1=O	-0.7	-4.3	31.8	-4.4	-5.5	0.2
c1ccc(Nc2cccc(Nc3ccccc3)c2)cc1	-0.8	0.1	-75.6	1.3	-9.0	64.9*
O=C(NCCc1ccccc1)c1ccc(S(=O)(=O)N2CCCC2)cc1	/	-0.9	-2.2	/	/	/
c1ccc(Cn2ncc3c(NCc4ccco4)ncnc32)cc1	-0.1	3.5	13.3	3.0	3.1	-23.1
COc1ccc(CN2CCN(C(=O)C3CCN(S(=O)(=O)c4cccs4)CC3)CC2)c(OC)c1OC	-0.1	-1.1	-8.8	-6.5	-1.9	-0.7
Cc1ccc(-n2nc3c(c2NC(=O)CC(C)C)CS(=O)(=O)C3)c(C)c1	-1.3	-1.6	9.9	-3.1	-4.4	-4.8
Cc1cc(C)cc(NC(=O)/C(C#N)=C/c2cn(CC(=O)NCc3ccco3)c3ccccc23)c1	-3.1	101.3*	-4.5	-5.7	39.6	-34.0
N#Cc1c(N2CCCC2)nc(N)c2c(N)nc(N3CCCC3)cc12	2.0	79.6*	11.4	5.2	/	19.0
COc1ccccc1CNC(=O)c1cccc(NC(=O)c2ccccc2)c1	25.7*	-5.9	7.3	-4.9	3.3	-1.3
Oc1ccc(CNc2ccc(F)cc2)c2cccnc12	2.4	92.2*	-31.0	3.8	26.7	55.4*
C/C(=N\Nc1nc(N)cc(Cl)n1)c1cccc(N)c1	-1.2	-1.4	-39.1	8.6	-2.3	-4.3
CN(Cc1nc(-c2cnccn2)no1)CC1CCN(Cc2ccccc2)CC1	/	43.4	-16.8	1.5	3.4	15.8
COc1cc(C(=O)NC(=S)Nc2ccccc2N2CCOCC2)cc(OC)c1OC	0.0	17.5	-4.4	-9.6	14.0	14.0
CN=c1scc(-c2ccccc2F)n1/N=C(\C)c1cccnc1	1.3	7.6	7.6	-3.9	11.1	55.0*
SMILES	HIF act	Beta apoptosis	PfHsp90 set2	SKKanGAS inh	CSC inhib	T cruzi repl
Cc1ccc(S(=O)(=O)NCCS(=O)(=O)N2CCN(c3ccccc3)CC2)cc1	-0.7	2.5	-12.2	-11.3	-6.3	8.7
C/C(=N/NC(=O)c1cc(-c2ccccc2)nc2c(Cl)cccc12)c1cccnc1	0.3	13.8	-4.8	89.5*	13.0	41.4
Cc1[nH]n(-c2ccccc2)c(=O)c1N=Nc1nccs1	0.1	5.2	15.6	94.0*	29.0	2.4
Cc1ccc(Cn2nnc3c(=O)[nH]c(C4CCN(S(=O)(=O)c5ccccc5F)CC4)nc32)cc1	0.3	-7.3	-32.7	18.3	28.4	4.4
Cc1c(CCOC(=O)CC23CC4CC(CC(C4)C2)C3)sc[n+]1CC(=O)c1ccc(Br)cc1	0.1	38.4	/	35.2	117.5*	13.0
CN1C(=O)/C(=C/c2ccccc2F)Sc2ccc(C(=O)NCC3CCCO3)cc21 (stereo not drawn)	-0.7	/	-21.5	?	-2.8	-18.7
COC(=O)C1=C(C)Nc2nnnn2C1c1cccnc1 (stereo not drawn)	-0.3	1.5	-6.9	-7.6	-4.3	5.8
COc1ccc(C2c3ccc4ccccc4c3Oc3ncn(Cc4ccco4)c(=N)c32)cc1OC (stereo not drawn)	0.4	-2.0	5.5	13.8	79.8*	-3.1
C/C(=N\Nc1cccc(Cl)c1)c1ccncc1	1.4	-3.2	-9.1	-3.8	33.0	59.3*
O=C(CSc1ccsc1[N+](=O)[O-])N1CCN(c2ccccn2)CC1	-0.1	-4.0	-13.9	-4.1	1.7	6.2
CCOC(=O)C1=C(Cc2ccc(C)cc2)C(=O)c2ccccc2C1=O	1.5	0.2	/	64.3*	20.1	-22.8
C=C(C)COc1ccc(-c2nc(N)ncc2-c2ccc(Br)cc2)c(O)c1	-1.1	-2.2	-62.7	96.4*	106.6*	19.6
CC(C)Oc1ccc(C(=O)Nc2c3c(nn2C(C)(C)C)CS(=O)(=O)C3)cc1	-0.2	-5.0	4.9	-0.5	-2.5	-0.9
CN(c1ccccc1)S(=O)(=O)c1cccc(NC(=O)C2CCCO2)c1 (stereo not drawn)	/	-3.2	/	/	-7.1	/
Cc1ccc(NC(=O)CN2C(=O)S/C(=C\c3cc(Cl)c(OCC(=O)O)c(Cl)c3)C2=O)cc1	-1.2	4.8	-10.0	12.1	-10.5	-0.3
Cc1ccc(OCC(=O)Nc2ccc(S(=O)(=O)N(C)C3CCN(C)CC3)cc2)c(C)c1	-1.4	11.2	-5.3	11.7	48.0	61.3*
Cc1oc(-c2ccc(F)cc2)nc1CN(Cc1ccccn1)CC1CCCO1 (stereo not drawn)	0.2	-4.9	1.6	60.8*	1.0	0.9
Cc1cccc2cc(CN(Cc3ccco3)C(=O)Nc3cccc(C#N)c3)c(Cl)nc12	-0.4	10.6	-8.2	14.1	26.2	60.2*
CCOC(=O)CC1C(=O)NCCN1C1CCCC1 (stereo not drawn)	-0.4	-5.7	-16.7	0.1	-10.5	-3.9

Screens from PubChem.
